Source: PubChem BioAssay
The source made the active and inactive calls.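 The calls were made as follows, unless noted: active = inhibition of the reporter signal at or above 50%; inactive = inhibition below 50%.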

Legend:
[1] = inhibitors of TNFa-induced NFkB p65 translocation, primary screen, imaging, HUVEC, MLSMR starter and 10KST1 sets (AID 438;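 active = inhibition above 20% together with a positive visual image hit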;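 also: compound added about 3h40 before a 20 min TNFalpha stimulation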;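 as to inhibition: signal is the nuclear over cytoplasmic p65 intensity ratio per well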); conditions: HUVEC TNFa-induced p65 nuclear translocation; cell count: measured here: nuclei count (cytotoxicity indicator), at 2.08 µM; inhibition: at 2 µM, stronger effect = higher value, 0% TNFa-plus-vehicle, 100% no-TNFa wells
[2] = reduction of polyQ htt aggregates in cells – imaging, exon1htt(103Q)mCFP cells, high-content imaging, primary screen (AID 483;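 active = visual image review flags a hit and inhibition of aggregation exceeds 20%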;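 also: compound exposure lasted 3 days before fixation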;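 as to nuclei count: percent of the per-plate median nuclei count of sample wells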); conditions: exon1htt(103Q)mCFP cell line, aggregate imaging, at 2 µM; inhibition of aggregation: stronger effect = higher value; nuclei count: measured here: cell count, toxicity
[3] = endothelial E-selectin expression blockers – imaging, HUVEC, immunofluorescence, MLSMR starter and 10KST1 sets, primary screen (AID 487;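 active = visually confirmed hit in the image check and inhibition above 20%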;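 as to inhibition: signal is fraction of cell area covered by stained E-selectin grains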;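 as to nuclei count: 100% = median nuclei count of all wells on the same plate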); conditions: HUVEC TNFalpha-induced E-selectin immunofluorescence imaging, at 2 µM; inhibition: stronger effect = higher value; nuclei count: measured here: cell number, toxicity
[4] = biological target: Voltage-gated potassium channel subunit beta-2 (Rattus norvegicus) (UniProt P62483); test: inhibitors of rat Kvbeta2 reductase activity – biochemical, NADPH fluorescence, primary screen (AID 622;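 active = fluorescence slope higher than the sample average by over 3 SD, cut at about -0.22 in these data, passing the limit was not always enough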;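 also: slope of raw intensity against log time taken from 70 to 1610 s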); conditions: recombinant KvBeta, 4-cyanobenzaldehyde reduction, at 10 µM, stronger effect = higher value
[5] = biological target: Voltage-gated potassium channel subunit beta-2 (Rattus norvegicus) (UniProt P62483); test: enhancers of rat Kvbeta2 NADPH turnover – biochemical, NADPH fluorescence, primary screen (AID 623;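 active = NADPH fluorescence slope more negative than the mean of all samples by about 3 SD, 99.7% confidence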;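 also: fluorescence intensity change per second fitted from 20 to 320 s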); conditions: Recombinant KvBeta, NADPH fluorescence decrease slope, 10 min; at 10 µM; stronger effect = lower value
[6] = biological target: Muscarinic acetylcholine receptor M4 (Homo sapiens) (UniProt P08173); test: M4-linked GIRK flux change, two-sided – cell-based, HEK293 M4/GIRK, thallium flux, BTC-AM, M4 allosteric agonist project, primary screen (AID 625;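 active = fluorescence slope after compound addition differing from the mean of all tested samples at 99.7% confidence, mostly higher but some lower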;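 also: thallium influx through GIRK channels coupled to M4 in HEK293 cells with BTC-AM dye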); conditions: at 10 µM, actives lie on both sides
In short: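 Material: M4/GIRK1/GIRK2 stable HEK293 cell line. Medium: pH 7.3 thallium assay buffer. Dosing: single compound concentration, 10 µM final. Schedule: 1 h dye loading, 2 min kinetic read. Measured by: kinetic fluorescence with BTC-AM dye. Read-out: post-addition slope, 15–24 s, of baseline-normalized fluorescence. Benchmarks: carbachol and DMSO controls.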

[7] = blockers of RIG-like receptor reporter activation – cell-based, Sendai virus stimulus, luciferase, 10K MLSCN set, TLR/RLR signaling modifier project, primary screen (AID 602276;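 active = inhibition at or above 50% at 10 µM; inactive = inhibition below 50%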;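 also: firefly luciferase from ISG56 promoter only with Renilla not read in this screen; 0% = Sendai virus plus DMSO and 100% = medium plus DMSO without virus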); conditions: HEK293 RL24 IRF3 luciferase reporter, at 10 µM, stronger effect = higher value
[8] = TLR3 IRF3 reporter activation blockers – cell-based, poly I:C stimulus, luciferase, 10K MLSCN set, primary screen (AID 602277); conditions: HEK293-TLR3 RL24 IRF3 luciferase reporter, at 10 µM, stronger effect = higher value

Sequence of Muscarinic acetylcholine receptor M4 (Homo sapiens) (P08173 whole entry, looked up): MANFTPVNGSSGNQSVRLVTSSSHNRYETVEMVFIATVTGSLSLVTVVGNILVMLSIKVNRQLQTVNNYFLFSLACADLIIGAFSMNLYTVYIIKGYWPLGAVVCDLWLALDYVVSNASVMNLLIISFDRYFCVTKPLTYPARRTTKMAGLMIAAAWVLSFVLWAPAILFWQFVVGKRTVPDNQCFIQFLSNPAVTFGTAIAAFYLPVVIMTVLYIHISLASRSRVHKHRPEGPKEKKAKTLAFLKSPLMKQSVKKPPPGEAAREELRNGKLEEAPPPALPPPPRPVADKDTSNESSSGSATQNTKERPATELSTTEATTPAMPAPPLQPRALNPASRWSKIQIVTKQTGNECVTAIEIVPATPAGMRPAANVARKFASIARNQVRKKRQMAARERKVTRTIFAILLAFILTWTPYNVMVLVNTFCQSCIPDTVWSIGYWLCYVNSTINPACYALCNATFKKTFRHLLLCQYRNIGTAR
Sequence of Voltage-gated potassium channel subunit beta-2 (Rattus norvegicus) (P62483 whole entry, looked up): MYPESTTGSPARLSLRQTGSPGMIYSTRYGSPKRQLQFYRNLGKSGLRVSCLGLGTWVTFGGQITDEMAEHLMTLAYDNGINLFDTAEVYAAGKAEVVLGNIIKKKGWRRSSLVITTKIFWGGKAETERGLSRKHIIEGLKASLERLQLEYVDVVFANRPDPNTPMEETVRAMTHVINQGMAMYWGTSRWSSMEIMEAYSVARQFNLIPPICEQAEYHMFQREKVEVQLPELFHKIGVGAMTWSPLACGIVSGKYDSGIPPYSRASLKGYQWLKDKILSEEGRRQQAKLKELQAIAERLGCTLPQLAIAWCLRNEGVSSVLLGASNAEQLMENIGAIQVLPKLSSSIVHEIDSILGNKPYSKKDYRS

SMILES | cell count [1] | inhibition [1] | inhibition of aggregation [2] | nuclei count [2] [%] | inhibition [3] | nuclei count [3] [%] | fluorescence slope [4] | NADPH fluorescence slope [5] | fluorescence slope [6] | inhibition [7] | inhibition [8]
O=C(Nc1ccccc1)c1ccc(NCC2CCCO2)c(S(=O)(=O)N2CCOCC2)c1 (configuration not stated) | 637 | -1.5% (inactive) | 0.8% (inactive) | 108 | -99.7% (inactive) | 98.8 | -0.453 (inactive) | 1.2e-05 (inactive) | 0.00503 (inactive) | 5.98% (inactive) | 15.7% (inactive)
COc1ccccc1S(=O)(=O)n1cc(Cc2ccccc2)c(N)n1 | 341 | -21.8% (inactive) | 0.9% (inactive) | 89 | -28.1% (inactive) | 114 | -0.493 (inactive) | -1.1e-05 (inactive) | 0.0055 (inactive) | 3.66% (inactive) | 31.1% (inactive)
CCn1cc(C(=O)N2CCCC2)c(=O)c2cc(S(=O)(=O)N3CCOCC3)ccc21 | 542 | -1% (inactive) | -13.1% (inactive) | 100 | 14.8% (inactive) | 113 | -0.427 (inactive) | -7.4e-05 (inactive) | 0.00706 (inactive) | 1.49% (inactive) | 12.8% (inactive)
CCOc1ccc(-c2nnc(N(CC)C(=O)C3CCC3)s2)cc1 | 440 | 9.7% (inactive) | 3.2% (inactive) | 103 | -32% (inactive) | 111 | -0.461 (inactive) | 2e-05 (inactive) | 0.00526 (inactive) | -19.2% (inactive) | -80.4% (inactive)
COC(=O)c1ccccc1NC(=O)Nc1cccs1 | 567 | -11.5% (inactive) | -4.6% (inactive) | 96.1 | -29.5% (inactive) | 110 | -0.425 (inactive) | -9.4e-05 (inactive) | 0.00583 (inactive) | 10.3% (inactive) | 11.6% (inactive)
C=C(C)Cn1c(SCC)nc2ccccc2c1=O | 399 | -5% (inactive) | 13.5% (inactive) | 98.7 | -26.7% (inactive) | 94.5 | -0.454 (inactive) | -0.000357 (inactive) | 0.0055 (inactive) | 9.69% (inactive) | 22.7% (inactive)
CNC(=O)CN(C#N)c1nc(N(C)C)nc(N(C)C)n1 | 349 | -2.3% (inactive) | 5.1% (inactive) | 92.5 | -47.6% (inactive) | 114 | -0.553 (inactive) | -2.5e-05 (inactive) | 0.00632 (inactive) | 6.17% (inactive) | 10.6% (inactive)
